Activity calls are given as the source filed them. No cut-off for these calls is given here.

Here are results for five compounds from ChEMBL document CHEMBL4725349, “Discovery of First-in-Class Protein Arginine Methyltransferase 5 (PRMT5) Degraders” (J Med Chem, 2020).

The target in data set [1] is T1, von Hippel-Lindau disease tumor suppressor/Protein arginine N-methyltransferase 5 (Homo sapiens, UniProt O14744+P40337). The experiment in a line: Induction of VHL-mediated PRMT5 degradation in human MCF7 cells at 1 to 5 uM incubated for 6 days by Western blot analysis. It counts as cell-based. Particulars: dose microM 1-5, time 6.0 day. The method in brief:
(§1)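 MCF-7 cells treated 6 d (0.2, 1 and 5 μM for initial screen, or indicated concentrations). RIPA lysates immunoblotted for PRMT5. Band intensity quantified by densitometry to derive DC50 and Dmax as mean ± SD from three independent experiments; screening blots representative of at least two.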
Target sequence in this assay (O14744 whole entry, looked up): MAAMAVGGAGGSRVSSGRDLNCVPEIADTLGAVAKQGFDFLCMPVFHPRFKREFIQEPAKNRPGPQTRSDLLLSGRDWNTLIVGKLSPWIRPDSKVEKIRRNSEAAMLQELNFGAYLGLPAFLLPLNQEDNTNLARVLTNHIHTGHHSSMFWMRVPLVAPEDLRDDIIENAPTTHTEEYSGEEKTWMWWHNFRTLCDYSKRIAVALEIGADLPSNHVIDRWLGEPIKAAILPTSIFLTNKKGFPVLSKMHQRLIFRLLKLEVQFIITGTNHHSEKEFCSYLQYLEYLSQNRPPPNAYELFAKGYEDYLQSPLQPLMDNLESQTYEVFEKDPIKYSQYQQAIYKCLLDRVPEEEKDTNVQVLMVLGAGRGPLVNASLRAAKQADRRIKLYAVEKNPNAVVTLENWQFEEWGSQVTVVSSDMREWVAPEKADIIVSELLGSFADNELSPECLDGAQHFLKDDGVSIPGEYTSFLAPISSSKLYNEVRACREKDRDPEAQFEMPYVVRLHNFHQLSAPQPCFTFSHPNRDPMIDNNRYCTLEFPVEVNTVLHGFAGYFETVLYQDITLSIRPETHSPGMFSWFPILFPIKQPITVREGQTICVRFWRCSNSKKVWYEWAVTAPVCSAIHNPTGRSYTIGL
Target sequence in this assay (P40337 whole entry, looked up): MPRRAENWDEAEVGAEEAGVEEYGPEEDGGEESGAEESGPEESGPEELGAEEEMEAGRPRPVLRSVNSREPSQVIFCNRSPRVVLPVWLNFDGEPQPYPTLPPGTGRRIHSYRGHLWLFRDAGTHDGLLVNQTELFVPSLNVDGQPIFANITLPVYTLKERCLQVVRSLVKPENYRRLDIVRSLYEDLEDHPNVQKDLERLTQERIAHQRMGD
A general note: In western blotting, separated proteins are transferred to a membrane and probed.

The target of data set [2] is T1, von Hippel-Lindau disease tumor suppressor/Protein arginine N-methyltransferase 5. The experiment in a line: Induction of VHL-mediated PRMT5 degradation in human MCF7 cells at 0.2 to 5 uM incubated for 6 days by Western blot analysis. As to conditions: dose microM 0.2-5, time 6.0 day. It counts as cell-based. The method, boiled down:
as §1
Target sequence in this assay (O14744 whole entry, looked up): as the sequence (O14744 whole entry, looked up) above
Target sequence in this assay (P40337 whole entry, looked up): as the sequence (P40337 whole entry, looked up) above

For data set [3] the target is unchanged. Put plainly: Induction of VHL-mediated PRMT5 degradation in human A172 cells at 5 uM incubated for 6 days by Western blot analysis. The class given is cell-based. As to conditions: A 172, time 6.0 day. The method, boiled down: (§2)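 HeLa, A549, A172 and Jurkat cells exposed to 5 μM for 6 d. Lysis in RIPA buffer with protease inhibitors, then SDS-PAGE, PVDF transfer and immunoblot for PRMT5 with β-actin loading control, ECL detection. Representative of two independent experiments.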
Target sequence in this assay (O14744 whole entry, looked up): as the sequence (O14744 whole entry, looked up) above
Target sequence in this assay (P40337 whole entry, looked up): as the sequence (P40337 whole entry, looked up) above

The target is the same in data set [4]. Put plainly: Induction of VHL-mediated PRMT5 degradation in human Jurkat cells at 5 uM incubated for 6 days by Western blot analysis. It counts as cell-based. As to conditions: time 6.0 day. The method in brief: as §2
Target sequence in this assay (O14744 whole entry, looked up): as the sequence (O14744 whole entry, looked up) above
Target sequence in this assay (P40337 whole entry, looked up): as the sequence (P40337 whole entry, looked up) above
Data set [5] is described as follows: Plasma concentration in Swiss albino mouse at 150 mg/kg, ip administered as single dose measured at 2 hrs post dose by LC-MS/MS method. The class given is ADME, organism-based. The method in brief:
(§3)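 Male Swiss albino mice received one 150 mg/kg IP dose in normal saline. Blood drawn under light isoflurane at 0.25, 0.5, 1, 2, 6 and 12 h, three mice per time point. Plasma acetonitrile-precipitated and quantified by LC-MS/MS (LLOQ 9.25 ng/mL); clinical signs observed.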

For data set [6], the target named is T1, von Hippel-Lindau disease tumor suppressor/Protein arginine N-methyltransferase 5. The experiment in a line: Induction of VHL-mediated PRMT5 degradation in human MCF7 cells at 5 uM supplemented with fresh medium containing compound every 2 days for 5 days by LC-MS based LFQ global proteomics analysis. The class given is cell-based. As to conditions: time 5.0 day. The method, boiled down:
(§4)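 MCF-7 cells given 5 μM compound or DMSO for 5 d, with fresh medium plus compound every 48 h; two biological replicates. Lysis in 8 M urea/50 mM Tris pH 8.0, DTT reduction, iodoacetamide alkylation, overnight trypsin digestion. Peptides run on nanoLC-Q-Exactive HF-X, 130 min gradient. Label-free quantitation; fold changes tested by two-sample t test.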
Target sequence in this assay (O14744 whole entry, looked up): as the sequence (O14744 whole entry, looked up) above
Target sequence in this assay (P40337 whole entry, looked up): as the sequence (P40337 whole entry, looked up) above

For data set [7] the target is unchanged. The experiment in a line: Induction of VHL-mediated PRMT5 degradation in human MCF7 cells assessed as PRMT5 level at 5 uM incubated for 7 days in presence of EPZ015666 by Western blot analysis relative to control. As to conditions: time 7.0 day. It counts as cell-based.
Target sequence in this assay (O14744 whole entry, looked up): as the sequence (O14744 whole entry, looked up) above
Target sequence in this assay (P40337 whole entry, looked up): as the sequence (P40337 whole entry, looked up) above
For data set [8] the target is unchanged. The experiment in a line: Induction of VHL-mediated PRMT5 degradation in human MCF7 cells incubated for 6 days by Western blot analysis. It counts as cell-based. The method, boiled down: as §1
Data set [9] has the same target. The experiment in a line: Induction of VHL-mediated PRMT5 degradation in human MCF7 cells assessed as PRMT5 level at 5 uM incubated for 7 days in presence of neddylation inhibitor MLN4924 by Western blot analysis relative to control. It counts as cell-based. As to conditions: time 7.0 day.
Data set [10] shares this target. Put plainly: Induction of VHL-mediated PRMT5 degradation in human MCF7 cells incubated for 6 days by Western blot analysis relative to control. It counts as cell-based. Particulars: time 6.0 day. The method, boiled down: as §1
The subject of the next data set is A549. Put plainly: Antiproliferative activity against human A549 cells assessed as reduction in cell viability supplemented with fresh medium containing compound every other day for 6 days by CellTiter-Glo assay. It counts as functional, cell-based. Particulars: dose microM 0.1-10, time 6.0 day. The method, boiled down:
(§5)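 HeLa, A549 and A172 grown in DMEM + 10% FBS; Jurkat in RPMI 1640 + 10% FBS; all at 37 °C, 5% CO2. Cells seeded, then treated 6 d with test agent, medium plus compound renewed every other day. Viability read by CellTiter-Glo and normalized to DMSO-treated cells; mean ± SD, n = 3.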
(In general: ATP-based viability assays read luminescence as a measure of living cells.)

Data set [11] addresses T1, von Hippel-Lindau disease tumor suppressor/Protein arginine N-methyltransferase 5. Put plainly: Induction of VHL-mediated PRMT5 degradation in human MCF7 cells assessed as PRMT5 level at 5 uM incubated for 7 days by Western blot analysis relative to control. The class given is cell-based. As to conditions: time 7.0 day.
In data set [12] the target is von Hippel-Lindau disease tumor suppressor/Methylosome protein WDR77 (Homo sapiens) (UniProt Q9BQA1+P40337). Put plainly: Induction of VHL-mediated WDR77 degradation in human MCF7 cells at 5 uM supplemented with fresh medium containing compound every 2 days for 5 days by LC-MS based LFQ global proteomics analysis. It counts as cell-based. Particulars: time 5.0 day. The method in brief:
as §4

Another data set addresses PRMT5/MEP50 complex (Homo sapiens, UniProt O14744). The experiment in a line: Inhibition of human PRMT5/MEP50 assessed as reduction in methyltransferase activity using histone 4 peptide as substrate in presence of [3H]SAM incubated for 30 mins. The class given is protein-complex assay. The method, boiled down: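 Radiometric FlashPlate assay tracking transfer of the 3H-methyl group from SAM (1 μM) to biotinylated H4 (1–15) peptide by human PRMT5/MEP50 (5 nM). Compounds were preincubated with enzyme and substrate for 20 min at rt. They were tested at 10 concentrations in threefold serial dilution from 5 μM, in duplicate. IC50 is reported as mean ± SD.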

Data set [13] relates to MCF7. Put plainly: Antiproliferative activity against human MCF7 cells incubated for 6 days by CellTiter-Glo assay. It counts as functional, cell-based. Particulars: dose microM 0.1-10, time 6.0 day. The method in brief: (§6)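 MCF-7 in DMEM + 10% FBS at 37 °C, 5% CO2. Cells exposed to graded concentrations for 6 d, medium with compound refreshed every other day. CellTiter-Glo luminescence, expressed as viability relative to DMSO control; mean ± SD, n = 3.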

Data set [14] can be described thus: Toxicity in Swiss albino mouse assessed as effect on clinical signs at 150 mg/kg, ip. The class given is organism-based. Particulars: in vivo. The method in brief: as §3
Another data set concerns A 172. Put plainly: Antiproliferative activity against human A172 cells assessed as reduction in cell viability supplemented with fresh medium containing compound every other day for 6 days by CellTiter-Glo assay. It counts as functional, cell-based. As to conditions: dose microM 0.1-10, time 6.0 day. The method in brief:
as §5

In data set [15] the target is T1, von Hippel-Lindau disease tumor suppressor/Protein arginine N-methyltransferase 5. Put plainly: Induction of VHL-mediated PRMT5 degradation in human MCF7 cells assessed as reduction in SDMA level incubated for 6 days by Western blot analysis. It counts as cell-based. Particulars: dose microM 0.1-3, time 6.0 day. The method in brief: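 SDMA read-out: MCF-7 cells given 0.1, 0.3, 1 or 3.0 μM for 6 d; global symmetric dimethylarginine detected on western blot with anti-SDMA antibody.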

The next data set deals with Jurkat. Put plainly: Antiproliferative activity against human Jurkat cells assessed as reduction in cell viability supplemented with fresh medium containing compound every other day for 6 days by CellTiter-Glo assay. The class given is functional, cell-based. As to conditions: dose microM 0.1-10, time 6.0 day. The method, boiled down: as §5
Data set [16] concerns the target von Hippel-Lindau disease tumor suppressor/Agrin (Homo sapiens) (UniProt P40337+O00468). Put plainly: Induction of VHL-mediated AGRN degradation in human MCF7 cells at 5 uM supplemented with fresh medium containing compound every 2 days for 5 days by LC-MS based LFQ global proteomics analysis. The class given is cell-based. Particulars: time 5.0 day. The method in brief: as §4

Data set [17] deals with T1, von Hippel-Lindau disease tumor suppressor/Protein arginine N-methyltransferase 5. The experiment in a line: Induction of VHL-mediated PRMT5 degradation in human A549 cells at 5 uM incubated for 6 days by Western blot analysis. As to conditions: time 6.0 day. It counts as cell-based. The method, boiled down: as §2
Data set [18] in a line: Plasma concentration in Swiss albino mouse at 150 mg/kg, ip administered as single dose measured after 12 hrs post dose by LC-MS/MS method. The class given is ADME, organism-based. The method in brief:
as §3

For data set [19], the target named is T1, von Hippel-Lindau disease tumor suppressor/Protein arginine N-methyltransferase 5. The experiment in a line: Induction of VHL-mediated PRMT5 degradation in human MCF7 cells assessed as PRMT5 level at 5 uM incubated for 7 days in presence of proteasome inhibitor MG-132 by Western blot analysis relative to control. Particulars: time 7.0 day. It counts as cell-based.

Data set [20] has the same target. Put plainly: Induction of VHL-mediated PRMT5 degradation in human MCF7 cells assessed as PRMT5 level at 5 uM incubated for 7 days in presence of VH-298 by Western blot analysis relative to control. It counts as cell-based. As to conditions: time 7.0 day.
The target is the same in data set [21]. Put plainly: Induction of VHL-mediated PRMT5 degradation in human MCF7 cells assessed as recovery of PRMT5 level at 5 uM incubated for 6 days followed by compound wash out and measured up to 48 hrs by Western blot analysis. The class given is cell-based. Particulars: time 6.0 day. The method, boiled down:
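Washout: MCF-7 cells treated 6 d with 5 μM, compound removed, and PRMT5 immunoblotted at 0, 12, 24 and 48 h after washout.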

Data set [22] shares this target. Put plainly: Induction of VHL-mediated PRMT5 degradation in human HeLa cells at 5 uM incubated for 6 days by Western blot analysis. It counts as cell-based. Particulars: time 6.0 day. The method, boiled down:
as §2

The test system of another data set is HeLa. The experiment in a line: Antiproliferative activity against human HeLa cells assessed as reduction in cell viability supplemented with fresh medium containing compound every other day for 6 days by CellTiter-Glo assay. It counts as functional, cell-based. As to conditions: dose microM 0.1-10, time 6.0 day. The method in brief: as §5
Data set [23] addresses T1, von Hippel-Lindau disease tumor suppressor/Protein arginine N-methyltransferase 5. Put plainly: Induction of VHL-mediated PRMT5 degradation in human MCF7 cells at 5 uM incubated for 6 days by Western blot analysis. It counts as cell-based. As to conditions: time 6.0 day. The method, boiled down: as §1
Data set [24] concerns MCF7. The experiment in a line: Antiproliferative activity against human MCF7 cells at 0.1 to 10 uM incubated for 6 days by CellTiter-Glo assay. The class given is functional, cell-based. Particulars: dose microM 0.1-10, time 6.0 day. The method in brief:
as §6

Sequence of PRMT5/MEP50 complex (O14744 whole entry): as the sequence (O14744 whole entry, looked up) above
Sequence of PRMT5/MEP50 complex (Q9BQA1 whole entry, further chain): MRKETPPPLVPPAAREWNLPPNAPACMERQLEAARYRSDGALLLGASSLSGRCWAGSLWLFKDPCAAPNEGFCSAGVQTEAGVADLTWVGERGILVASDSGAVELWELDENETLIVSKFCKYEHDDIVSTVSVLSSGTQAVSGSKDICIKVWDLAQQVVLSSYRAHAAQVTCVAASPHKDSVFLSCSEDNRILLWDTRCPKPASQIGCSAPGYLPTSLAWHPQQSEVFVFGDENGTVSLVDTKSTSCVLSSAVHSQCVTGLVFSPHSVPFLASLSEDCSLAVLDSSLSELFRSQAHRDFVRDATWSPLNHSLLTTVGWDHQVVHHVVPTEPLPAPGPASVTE
Sequence of von Hippel-Lindau disease tumor suppressor/Methylosome protein WDR77 (Homo sapiens) (P40337 whole entry, looked up): as the sequence (P40337 whole entry, looked up) above
Sequence of von Hippel-Lindau disease tumor suppressor/Methylosome protein WDR77 (Homo sapiens) (Q9BQA1 whole entry, looked up): as the sequence (Q9BQA1 whole entry, further chain) above
Sequence of von Hippel-Lindau disease tumor suppressor/Agrin (Homo sapiens) (O00468 whole entry, looked up): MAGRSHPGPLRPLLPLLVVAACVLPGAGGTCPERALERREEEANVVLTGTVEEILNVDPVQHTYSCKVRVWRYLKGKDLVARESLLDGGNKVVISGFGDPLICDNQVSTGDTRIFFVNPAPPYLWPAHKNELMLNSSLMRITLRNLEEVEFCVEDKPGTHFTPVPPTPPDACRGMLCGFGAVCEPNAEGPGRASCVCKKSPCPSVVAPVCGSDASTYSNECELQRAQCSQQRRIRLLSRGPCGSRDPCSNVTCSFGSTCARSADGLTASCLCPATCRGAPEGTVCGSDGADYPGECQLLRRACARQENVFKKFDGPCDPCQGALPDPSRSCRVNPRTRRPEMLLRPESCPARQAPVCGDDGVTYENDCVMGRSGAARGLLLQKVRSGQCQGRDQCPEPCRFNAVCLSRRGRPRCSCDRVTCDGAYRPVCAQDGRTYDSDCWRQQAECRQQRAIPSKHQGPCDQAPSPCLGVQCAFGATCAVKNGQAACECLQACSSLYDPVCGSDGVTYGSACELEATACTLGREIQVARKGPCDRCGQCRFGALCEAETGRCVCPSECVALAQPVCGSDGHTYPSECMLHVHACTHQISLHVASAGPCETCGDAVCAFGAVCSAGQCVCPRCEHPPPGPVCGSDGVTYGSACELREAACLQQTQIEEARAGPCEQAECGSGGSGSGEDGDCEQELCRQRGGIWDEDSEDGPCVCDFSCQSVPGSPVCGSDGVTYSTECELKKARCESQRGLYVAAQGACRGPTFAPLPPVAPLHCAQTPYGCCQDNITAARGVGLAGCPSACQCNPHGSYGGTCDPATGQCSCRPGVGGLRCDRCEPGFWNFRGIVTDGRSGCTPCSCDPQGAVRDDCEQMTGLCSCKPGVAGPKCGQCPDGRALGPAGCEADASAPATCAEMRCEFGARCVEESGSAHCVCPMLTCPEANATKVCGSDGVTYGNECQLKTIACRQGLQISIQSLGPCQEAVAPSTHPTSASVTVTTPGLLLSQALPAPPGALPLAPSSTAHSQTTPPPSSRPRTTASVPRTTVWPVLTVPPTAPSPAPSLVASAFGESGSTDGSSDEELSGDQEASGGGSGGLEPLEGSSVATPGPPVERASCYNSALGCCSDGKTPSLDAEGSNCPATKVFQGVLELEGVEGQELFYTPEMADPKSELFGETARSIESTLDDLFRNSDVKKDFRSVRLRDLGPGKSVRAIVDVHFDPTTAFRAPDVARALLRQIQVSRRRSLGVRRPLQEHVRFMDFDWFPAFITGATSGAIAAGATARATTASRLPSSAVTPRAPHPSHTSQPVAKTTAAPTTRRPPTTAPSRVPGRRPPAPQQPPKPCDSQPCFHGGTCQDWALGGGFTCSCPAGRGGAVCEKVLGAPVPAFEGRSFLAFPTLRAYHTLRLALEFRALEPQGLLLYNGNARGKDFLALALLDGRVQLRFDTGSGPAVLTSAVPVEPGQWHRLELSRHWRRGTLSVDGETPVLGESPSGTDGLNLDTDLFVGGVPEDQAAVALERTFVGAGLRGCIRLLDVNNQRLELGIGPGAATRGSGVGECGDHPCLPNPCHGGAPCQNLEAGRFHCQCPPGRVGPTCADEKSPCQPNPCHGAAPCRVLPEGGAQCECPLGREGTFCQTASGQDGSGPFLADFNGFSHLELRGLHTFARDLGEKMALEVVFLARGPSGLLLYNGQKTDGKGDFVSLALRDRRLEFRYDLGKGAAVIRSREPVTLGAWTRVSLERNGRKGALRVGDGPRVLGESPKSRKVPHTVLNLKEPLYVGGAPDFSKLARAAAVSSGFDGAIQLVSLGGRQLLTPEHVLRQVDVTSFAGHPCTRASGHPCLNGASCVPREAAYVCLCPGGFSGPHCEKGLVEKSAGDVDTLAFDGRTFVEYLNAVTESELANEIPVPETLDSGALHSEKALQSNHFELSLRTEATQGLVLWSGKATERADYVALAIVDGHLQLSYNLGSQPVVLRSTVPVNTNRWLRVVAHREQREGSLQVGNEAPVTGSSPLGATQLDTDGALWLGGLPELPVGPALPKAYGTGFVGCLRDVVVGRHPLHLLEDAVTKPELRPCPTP
Sequence of von Hippel-Lindau disease tumor suppressor/Agrin (Homo sapiens) (P40337 whole entry, looked up): as the sequence (P40337 whole entry, looked up) above

In the case of `Cc1ncsc1-c1ccc(CNC(=O)[C@@H]2C[C@@H](O)CN2C(=O)[C@@H](NC(=O)COCCOCCOCCOCCOCC(=O)N2CC(Nc3cc(C(=O)NC[C@H](O)CN4CCc5ccccc5C4)ncn3)C2)C(C)(C)C)cc1`, the result in data set [1] was Active.

Turning to `Cc1ncsc1-c1ccc(CNC(=O)[C@@H]2C[C@@H](O)CN2C(=O)[C@@H](NC(=O)CCOCCOCCOCCC(=O)N2CC(Nc3cc(C(=O)NC[C@H](O)CN4CCc5ccccc5C4)ncn3)C2)C(C)(C)C)cc1`, the result in [2] was inactive.

For the compound `Cc1ncsc1-c1ccc(CNC(=O)[C@@H]2C[C@@H](O)CN2C(=O)[C@@H](NC(=O)COCC(=O)N2CC(Nc3cc(C(=O)NC[C@H](O)CN4CCc5ccccc5C4)ncn3)C2)C(C)(C)C)cc1`, the outcome in data set [2] was inactive.

In the case of `Cc1ncsc1-c1ccc([C@H](C)NC(=O)[C@@H]2C[C@@H](O)CN2C(=O)[C@@H](NC(=O)COCCOCCOCCOCCOCC(=O)N2CC(Nc3cc(C(=O)NC[C@H](O)CN4CCc5ccccc5C4)ncn3)C2)C(C)(C)C)cc1`, the result in data set [3], in data set [4], in [6], in data set [12], in data set [16] and in data set [17] was Active. Moreover, the result in data set [21] and in data set [22] was Active. Besides, the concentration at 2 h in data set [5] is 14 µM. The fold change (FC) was 0.61 in data set [7]; 0.59 in [9]; 0.32 in [11]; 0.51 in [19]; 0.53 in [20]. Further, it took 1100 nM to reach half-maximal degradation in data set [8] (DC50). Further, the Activity result in data set [8] (time 6.0 day) was “Dose-dependent effect”; in the data set with A549, “Dose-dependent effect”; in the data set with MCF7 [13], “Dose-dependent effect”; in data set [14], “Non-Toxic”; with A 172, “Dose-dependent effect”; in data set [15] it was “Dose-dependent effect”. The Activity entry in the data set with Jurkat and with HeLa was “Dose-dependent effect” each time. Besides, in data set [10], the Emax (in general, the maximal effect, on the per cent scale that the assay sets) is 74%. For the same compound, the IC50 (in general, the concentration that inhibits the measured activity by half) on PRMT5/MEP50 complex came to 18 nM. In [18], this compound had a concentration at 12 h greater than 0.1 µM.

On to `Cc1ncsc1-c1ccc([C@H](C)NC(=O)[C@H]2C[C@H](O)CN2C(=O)[C@@H](NC(=O)COCCOCCOCCOCCOCC(=O)N2CC(Nc3cc(C(=O)NC[C@H](O)CN4CCc5ccccc5C4)ncn3)C2)C(C)(C)C)cc1`, for which the outcome (in data set [23]; in the data set with MCF7 [24]) was inactive. For the same compound, the IC50 on PRMT5/MEP50 complex turned out to be 12 nM.
